Experimental data published in ChEMBL document CHEMBL1944598, “First synthesis and anticancer activity of novel naphthoquinone amides” (Eur J Med Chem, 2012).
Active and inactive are the calls of the source. The calls are words filed in the database; no cut-off is given here.

What was measured:
KB = experiment: Cytotoxicity against human KB cells after 3 days by resazurin microplate assay; format: functional, cell-based
In short: (§1)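 Log-phase cells seeded at 7×10^4 cells/mL (KB) or 9×10^4 cells/mL (MCF-7) onto compounds in 0.5% DMSO. Incubated 3 days at 37 °C, 5% CO₂, then resazurin added for 4 h. Fluorescence read at ex 530/em 590 nm. IC50 by curve fit from 6 two-fold serial dilutions. Doxorubicin positive, 0.5% DMSO negative control. Mean of three replicates ± SD.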

NCI-H187 = experiment: Cytotoxicity against human NCI-H187 cells after 5 days by resazurin microplate assay; format: functional, cell-based; details: NCI-H187, 120 h
In short: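 Log-phase NCI-H187 cells diluted to 9×10^4 cells/mL and seeded onto compounds in 0.5% DMSO. After 5 days at 37 °C, 5% CO₂, resazurin added for 4 h. Fluorescence read at ex 530/em 590 nm. IC50 fitted from 6 two-fold serial dilutions. Doxorubicin and 0.5% DMSO controls. Mean of three replicates ± SD.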

MCF7 = experiment: Cytotoxicity against human MCF7 cells after 3 days by resazurin microplate assay; format: functional, cell-based; in short: as §1
Vero = experiment: Cytotoxicity against african green monkey Vero cells expressing GFP after 4 days by fluorescence assay; format: cell-based; details: Chlorocebus sabaeus, 96 h
In short: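 Vero (African green monkey kidney) cells stably transfected with pEGFP-N1, kept in MEM with 10% heat-inactivated FBS, 2 mM L-glutamine, 1 mM pyruvate, geneticin. Cells seeded at 3.3 × 10⁴ cells/mL onto compounds diluted in 0.5% DMSO, 4 days at 37 °C, 5% CO₂. Bottom-read fluorescence (ex 485/em 535 nm), day-0 background subtracted. IC50 by curve fit from 6 two-fold dilutions.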

[1] = biological target: DNA topoisomerase 2-alpha (Homo sapiens) (UniProt P11388); experiment: Inhibition of human topoisomerase 2alpha-mediated decatenation of kinetoplast DNA at 50 uM after 1 hr using ethidium bromide by agarose gel electrophoresis analysis
In short: (§2)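 Doxorubicin as positive control. Stopped with Sarkosyl loading dye. Run on 1% agarose in 0.5x TBE with ethidium bromide at 50 V, imaged under UV. Decatenated and linearized kDNA used as markers.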

[2] = biological target: DNA topoisomerase 2-alpha (Homo sapiens) (UniProt P11388); experiment: Inhibition of human topoisomerase 2alpha-mediated decatenation of kinetoplast DNA at 10 uM after 1 hr using ethidium bromide by agarose gel electrophoresis analysis relative to doxorubicin; in short: as §2
[3] = biological target: DNA topoisomerase 2-alpha (Homo sapiens) (UniProt P11388); experiment: Inhibition of human topoisomerase 2alpha-mediated decatenation of kinetoplast DNA at 20 uM after 1 hr using ethidium bromide by agarose gel electrophoresis analysis; in short: as §2
[4] = Homo sapiens, KB, 72 h, read-out: IC50
[5] = Homo sapiens, MCF7, 72 h, read-out: IC50

Sequence of DNA topoisomerase 2-alpha (Homo sapiens) (P11388 whole entry): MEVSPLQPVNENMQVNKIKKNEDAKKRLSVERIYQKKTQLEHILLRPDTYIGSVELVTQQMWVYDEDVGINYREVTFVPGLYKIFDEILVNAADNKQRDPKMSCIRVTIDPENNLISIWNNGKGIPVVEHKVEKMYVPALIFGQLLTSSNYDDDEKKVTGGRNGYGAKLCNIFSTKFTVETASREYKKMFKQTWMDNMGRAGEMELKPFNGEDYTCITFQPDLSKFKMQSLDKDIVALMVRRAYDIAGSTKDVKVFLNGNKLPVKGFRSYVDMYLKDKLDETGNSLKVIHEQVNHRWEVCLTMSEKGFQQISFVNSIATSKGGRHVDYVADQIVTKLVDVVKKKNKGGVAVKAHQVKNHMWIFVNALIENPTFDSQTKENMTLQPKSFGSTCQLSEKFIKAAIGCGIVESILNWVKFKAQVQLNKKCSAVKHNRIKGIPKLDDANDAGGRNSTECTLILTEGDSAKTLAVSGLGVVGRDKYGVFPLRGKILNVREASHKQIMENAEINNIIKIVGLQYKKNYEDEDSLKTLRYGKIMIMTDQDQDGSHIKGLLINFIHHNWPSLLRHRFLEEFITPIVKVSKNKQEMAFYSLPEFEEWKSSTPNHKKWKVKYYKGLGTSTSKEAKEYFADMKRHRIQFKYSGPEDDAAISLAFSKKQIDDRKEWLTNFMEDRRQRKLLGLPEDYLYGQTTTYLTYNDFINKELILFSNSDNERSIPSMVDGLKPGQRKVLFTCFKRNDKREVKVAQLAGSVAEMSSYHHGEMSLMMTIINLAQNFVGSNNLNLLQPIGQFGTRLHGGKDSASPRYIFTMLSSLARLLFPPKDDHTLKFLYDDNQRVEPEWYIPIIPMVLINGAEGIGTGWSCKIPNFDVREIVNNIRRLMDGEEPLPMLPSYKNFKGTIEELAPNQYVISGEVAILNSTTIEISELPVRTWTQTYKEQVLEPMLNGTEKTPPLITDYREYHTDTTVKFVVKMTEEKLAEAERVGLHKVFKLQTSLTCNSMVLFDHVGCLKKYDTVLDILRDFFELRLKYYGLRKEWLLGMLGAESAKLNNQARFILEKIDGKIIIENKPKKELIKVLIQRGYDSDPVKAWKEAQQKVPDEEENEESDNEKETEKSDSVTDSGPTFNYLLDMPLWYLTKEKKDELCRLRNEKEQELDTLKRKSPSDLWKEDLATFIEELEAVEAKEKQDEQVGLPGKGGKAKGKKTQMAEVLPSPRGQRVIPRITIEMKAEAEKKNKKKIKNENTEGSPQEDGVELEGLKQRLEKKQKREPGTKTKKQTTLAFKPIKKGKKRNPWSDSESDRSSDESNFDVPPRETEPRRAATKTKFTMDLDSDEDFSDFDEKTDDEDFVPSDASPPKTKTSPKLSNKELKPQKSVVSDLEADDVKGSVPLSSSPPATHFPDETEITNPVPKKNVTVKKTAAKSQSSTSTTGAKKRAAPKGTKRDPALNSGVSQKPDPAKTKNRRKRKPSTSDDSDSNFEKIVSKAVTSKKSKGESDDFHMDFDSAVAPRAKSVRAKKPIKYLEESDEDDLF

Row | inhibition [1] | inhibition [2] | inhibition [3] | SMILES | IC50 (KB; [4]) [µM] | IC50 (NCI-H187) [µM] | IC50 (MCF7; [5]) [µM] | IC50 (Vero) [µM] | IC50 (MCF7; mcf7) | IC50 (KB; kb)
1 | – | – | – | COC1=C(CC(C)(C)CNC(=O)c2cc(OC)ccc2OC)C(=O)c2ccccc2C1=O | 34.3 | 74.3 | 57.9 | 36.2 | – | –
2 | Active | inactive | – | COc1cc(C(=O)NCC(C)(C)CC2=C(O)C(=O)c3ccccc3C2=O)c(OC)c2ccccc12 | 47 | 19.8 | – | 17.7 | Not Active | –
3 | – | – | – | COC1=C(CC(C)(C)CNC(=O)c2cc(OC)c3ccccc3c2OC)C(=O)c2ccccc2C1=O | 41.2 | 19.6 | – | 30.1 | Not Active | –
4 | – | – | – | COc1ccc(O)c(C(=O)NCC(C)(C)CC2=C(O)C(=O)c3ccccc3C2=O)c1 | – | 15 | 39.6 | 31.1 | – | Not Active
5 | – | – | – | COC1=C(CC(C)(C)CNC(=O)c2ccc3ccccc3c2)C(=O)c2ccccc2C1=O | 34.1 | 25.7 | 52.5 | 36 | – | –
6 | – | – | – | COC1=C(CC(C)(C)CNC(=O)c2ccccc2OC)C(=O)c2ccccc2C1=O | 33.2 | 34.7 | 70.7 | 27.3 | – | –
7 | – | – | – | COc1c(C(=O)NCC(C)(C)CC2=C(O)C(=O)c3ccccc3C2=O)ccc2ccccc12 | 66.9 | 37 | 39.8 | 47.3 | – | –
8 | – | – | – | CC(C)(CNC(=O)c1ccccc1)CC1=C(O)C(=O)c2ccccc2C1=O | 15.2 | 40.1 | 37.1 | 50.5 | – | –
9 | – | – | – | COC1=C(CC(C)(C)CNC(=O)c2ccc3ccccc3c2OC)C(=O)c2ccccc2C1=O | 64.1 | 53.2 | 95.7 | 60.6 | – | –
10 | – | – | – | COc1cccc2c1C(=O)c1c(O)c3c(c(O)c1C2=O)C[C@@](O)(C(=O)CO)C[C@@H]3O[C@H]1C[C@H](N)[C@H](O)[C@H](C)O1 [DOXORUBICIN] | 0.9 | 0.16 | – | 28.8 | – | –
11 | Active | inactive | – | CC(C)(CNC(=O)c1ccccc1O)CC1=C(O)C(=O)c2ccccc2C1=O | 44.9 | 8.83 | 28.1 | 32.1 | – | –
12 | Active | inactive | – | CC(C)(CNC(=O)c1ccc2ccccc2c1)CC1=C(O)C(=O)c2ccccc2C1=O | 9 | 19.5 | 28.2 | 46.6 | – | –
13 | Active | inactive | Active | CC(C)(CNC(=O)c1ccc2ccccc2c1O)CC1=C(O)C(=O)c2ccccc2C1=O | 26.9 | 14.4 | 79.5 | 93.7 | – | –
14 | – | – | – | COC1=C(CC(C)(C)CNC(=O)c2ccccc2)C(=O)c2ccccc2C1=O | 117 | 19.1 | 61.8 | 12.3 | – | –
15 | – | – | – | COc1ccc(OC)c(C(=O)NCC(C)(C)CC2=C(O)C(=O)c3ccccc3C2=O)c1 | 86.6 | 40.9 | 99.4 | 89.1 | – | –
16 | Active | inactive | Active | COc1cc(C(=O)NCC(C)(C)CC2=C(O)C(=O)c3ccccc3C2=O)c(O)c2ccccc12 | 8.62 | 26 | 35.6 | 15.8 | – | –
17 | – | – | – | COc1ccccc1C(=O)NCC(C)(C)CC1=C(O)C(=O)c2ccccc2C1=O | 26.3 | 42.9 | 111 | 31.2 | – | –
